SMILES strings stand for the structures.

From ChEMBL document CHEMBL1152560, “Substituted 2-arylbenzothiazoles as kinase inhibitors: hit-to-lead optimization” (Bioorg Med Chem, 2009) come the findings set out here.

Experiment [1] addresses T1, cAMP-dependent protein kinase catalytic subunit PRKX (Homo sapiens) (UniProt P51817).
T1 sequence (whole entry): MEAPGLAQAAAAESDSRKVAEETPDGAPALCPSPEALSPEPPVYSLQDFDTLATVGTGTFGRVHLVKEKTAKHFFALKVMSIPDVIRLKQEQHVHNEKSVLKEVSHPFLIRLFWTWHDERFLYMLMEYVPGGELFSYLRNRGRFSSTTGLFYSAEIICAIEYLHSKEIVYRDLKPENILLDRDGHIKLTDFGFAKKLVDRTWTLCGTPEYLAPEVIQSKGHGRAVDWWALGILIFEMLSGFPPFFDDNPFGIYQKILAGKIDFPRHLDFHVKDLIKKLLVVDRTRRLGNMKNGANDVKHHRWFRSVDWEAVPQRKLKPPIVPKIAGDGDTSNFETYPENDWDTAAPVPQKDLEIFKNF
The experiment is described as follows: Residual activity of PRKX at 1 uM by microplate scintillation counting.

Experiment [2] has as its target Ribosomal protein S6 kinase alpha-2 (Homo sapiens) (UniProt Q15349). The experiment is described as follows: Residual activity of RPS6KA2 at 1 uM by microplate scintillation counting.
Experiment [3] addresses Platelet-derived growth factor receptor beta (Homo sapiens, UniProt P09619). In words: Inhibition of PDGFRbeta in human HCT116 cells by cellular phosphorylation assay. The class given is cell-based, HCT-116. The essentials: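 Cells expressing PDGFRβ were treated with compound, then stimulated to give maximal autophosphorylation in controls. Cells were lysed, and receptor phosphorylation was quantified by sandwich ELISA with a receptor-specific capture antibody and an anti-phosphotyrosine antibody. EC50 from a sigmoidal curve relative to the stimulated high control. Nine concentrations, 1 nM–10 μM in half-log steps, each in duplicate.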

In experiment [4] the target is Epidermal growth factor receptor (Homo sapiens, UniProt P00533). In words: Inhibition of EGFR in human HCT116 cells by cellular phosphorylation assay.
Sequence of Epidermal growth factor receptor (P00533 whole entry): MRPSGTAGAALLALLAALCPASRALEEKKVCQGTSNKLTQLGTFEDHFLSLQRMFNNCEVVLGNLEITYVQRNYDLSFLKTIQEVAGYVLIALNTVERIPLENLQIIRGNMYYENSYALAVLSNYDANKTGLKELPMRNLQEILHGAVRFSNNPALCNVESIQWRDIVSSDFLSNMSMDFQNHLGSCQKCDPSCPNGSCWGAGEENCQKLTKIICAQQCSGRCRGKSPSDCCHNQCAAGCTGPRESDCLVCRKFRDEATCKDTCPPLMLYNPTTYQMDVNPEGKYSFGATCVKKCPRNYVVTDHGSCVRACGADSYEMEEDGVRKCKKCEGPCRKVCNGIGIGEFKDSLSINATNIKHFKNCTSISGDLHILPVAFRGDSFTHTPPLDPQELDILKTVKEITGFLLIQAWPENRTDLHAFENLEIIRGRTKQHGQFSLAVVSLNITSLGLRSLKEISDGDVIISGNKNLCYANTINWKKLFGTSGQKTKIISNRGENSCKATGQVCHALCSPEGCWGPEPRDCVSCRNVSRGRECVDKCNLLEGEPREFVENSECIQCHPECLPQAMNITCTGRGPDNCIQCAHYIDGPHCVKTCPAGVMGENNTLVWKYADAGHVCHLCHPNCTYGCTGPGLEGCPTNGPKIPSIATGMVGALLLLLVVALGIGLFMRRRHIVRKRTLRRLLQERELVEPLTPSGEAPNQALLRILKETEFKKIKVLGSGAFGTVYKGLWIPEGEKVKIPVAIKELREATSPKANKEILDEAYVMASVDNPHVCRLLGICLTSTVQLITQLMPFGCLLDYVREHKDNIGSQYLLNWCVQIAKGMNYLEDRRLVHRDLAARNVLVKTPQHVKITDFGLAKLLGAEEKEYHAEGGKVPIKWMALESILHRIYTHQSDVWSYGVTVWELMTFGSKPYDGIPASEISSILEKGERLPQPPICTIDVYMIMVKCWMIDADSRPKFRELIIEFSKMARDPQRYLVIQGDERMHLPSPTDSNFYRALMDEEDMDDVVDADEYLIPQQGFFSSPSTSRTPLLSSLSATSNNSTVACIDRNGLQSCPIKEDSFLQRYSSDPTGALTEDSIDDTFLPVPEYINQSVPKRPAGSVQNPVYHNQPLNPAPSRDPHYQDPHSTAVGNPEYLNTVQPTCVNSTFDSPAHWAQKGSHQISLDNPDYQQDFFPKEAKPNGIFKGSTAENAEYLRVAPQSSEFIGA

Sequence of Ribosomal protein S6 kinase alpha-2 (Homo sapiens) (Q15349 whole entry): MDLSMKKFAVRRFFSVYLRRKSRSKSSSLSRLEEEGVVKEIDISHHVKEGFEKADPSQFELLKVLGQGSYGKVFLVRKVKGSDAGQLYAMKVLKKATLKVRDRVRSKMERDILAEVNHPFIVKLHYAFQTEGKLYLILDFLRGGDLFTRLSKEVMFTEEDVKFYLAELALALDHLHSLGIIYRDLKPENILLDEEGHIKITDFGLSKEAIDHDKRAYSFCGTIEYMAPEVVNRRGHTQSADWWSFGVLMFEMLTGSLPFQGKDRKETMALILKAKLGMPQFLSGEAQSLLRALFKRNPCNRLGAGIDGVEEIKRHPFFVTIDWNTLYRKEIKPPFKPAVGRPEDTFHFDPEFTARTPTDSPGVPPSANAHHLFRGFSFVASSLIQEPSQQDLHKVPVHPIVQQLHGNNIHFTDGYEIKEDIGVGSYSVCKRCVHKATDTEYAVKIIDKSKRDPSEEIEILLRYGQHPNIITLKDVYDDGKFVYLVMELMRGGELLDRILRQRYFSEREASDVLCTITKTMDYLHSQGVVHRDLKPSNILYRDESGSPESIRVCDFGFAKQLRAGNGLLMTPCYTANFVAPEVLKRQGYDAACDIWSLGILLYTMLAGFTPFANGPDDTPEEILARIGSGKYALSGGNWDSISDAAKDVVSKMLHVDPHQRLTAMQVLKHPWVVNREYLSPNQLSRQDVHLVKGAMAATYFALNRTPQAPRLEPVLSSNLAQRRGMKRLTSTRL
Sequence of Platelet-derived growth factor receptor beta (P09619 whole entry): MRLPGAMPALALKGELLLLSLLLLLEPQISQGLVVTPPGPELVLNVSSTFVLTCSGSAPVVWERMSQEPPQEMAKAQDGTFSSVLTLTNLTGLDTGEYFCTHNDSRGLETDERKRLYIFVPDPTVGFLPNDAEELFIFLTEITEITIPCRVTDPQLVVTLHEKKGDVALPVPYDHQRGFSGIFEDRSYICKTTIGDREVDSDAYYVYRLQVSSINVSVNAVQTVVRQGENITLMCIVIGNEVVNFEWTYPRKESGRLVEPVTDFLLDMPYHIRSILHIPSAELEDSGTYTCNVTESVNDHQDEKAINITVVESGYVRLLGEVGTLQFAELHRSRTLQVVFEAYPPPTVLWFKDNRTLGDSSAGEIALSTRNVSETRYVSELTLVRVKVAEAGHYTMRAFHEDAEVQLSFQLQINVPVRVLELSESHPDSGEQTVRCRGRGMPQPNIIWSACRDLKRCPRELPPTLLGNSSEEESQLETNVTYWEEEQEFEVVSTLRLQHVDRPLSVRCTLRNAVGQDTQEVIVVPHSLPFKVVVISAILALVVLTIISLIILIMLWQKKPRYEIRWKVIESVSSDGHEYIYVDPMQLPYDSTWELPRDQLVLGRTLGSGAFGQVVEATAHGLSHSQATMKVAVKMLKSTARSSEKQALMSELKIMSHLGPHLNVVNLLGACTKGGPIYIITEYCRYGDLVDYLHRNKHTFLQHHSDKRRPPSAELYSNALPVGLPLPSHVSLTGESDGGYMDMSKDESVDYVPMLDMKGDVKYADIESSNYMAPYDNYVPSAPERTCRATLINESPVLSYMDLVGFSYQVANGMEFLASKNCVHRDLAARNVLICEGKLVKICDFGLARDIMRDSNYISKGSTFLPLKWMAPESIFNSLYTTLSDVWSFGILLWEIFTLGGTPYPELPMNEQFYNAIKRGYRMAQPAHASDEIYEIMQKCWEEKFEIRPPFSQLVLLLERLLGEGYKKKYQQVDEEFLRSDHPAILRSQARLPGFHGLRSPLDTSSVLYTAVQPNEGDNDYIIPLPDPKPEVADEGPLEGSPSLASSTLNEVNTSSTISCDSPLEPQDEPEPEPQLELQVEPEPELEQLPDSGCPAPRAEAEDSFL

`COc1cc2c(Oc3ccc(-c4nc5ccccc5s4)cc3)ncnc2cc1OCCCN1CCN(C)CC1`: the residual activity (commonly what remains of the control signal, in per cent) in experiment [1] stood at 89%; in experiment [2], 88%. Besides, in experiment [3], the EC50 (commonly the concentration needed to bring the measured effect to its halfway point) was found to be 170 nM.

`COc1cc2c(Oc3ccc(-c4nc5ccccc5s4)cc3)ncnc2cc1OCCCN1CCCC1`: the residual activity in experiment [1] was 86%; in experiment [2], 99%. Besides, the EC50 in experiment [3] came out at 2000 nM.

Turning to `COc1cc2c(Oc3ccc(-c4nc5ccccc5s4)cc3F)ncnc2cc1OCCCN1CCN(C)CC1`, the residual activity was found to be 92% in experiment [1] and 99% in experiment [2]. In addition, in experiment [4], the EC50 is more than 10000 nM.
